≈ marks a conversion by molar mass, not a printed value.
How the values were obtained:
Assay type in all cases: functional
[1] = system: Mycolicibacterium vaccae; experiment: Antibacterial activity against Mycobacterium vaccae IMET10670 by broth microdilution method
Outline: (§1)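 Broth microdilution in Mueller-Hinton broth No.2 (MHII) following CLSI guidelines. The MIC (μM) was read by visual end point. Each compound was tested in triplicate.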

[2] = system: Pseudomonas aeruginosa; experiment: Antibacterial activity against Pseudomonas aeruginosa K799/61 at 0.1 mM incubated for 24 hrs at 37 degC by agar diffusion assay; conditions: K799/61, 24 h, read-out: DIZ
Outline: (§2)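 Agar well diffusion. 50 μL of a 0.1 mM solution in 1:9 DMSO/MeOH was added to 9 mm wells in Standard I nutrient agar or Mueller Hinton II agar. Plates were incubated at 37 °C for 24 h, or 44 h for M. vaccae, then inhibition zones were read. Unclear zones were scored separately.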

[3] = system: Escherichia coli; experiment: Antibacterial activity against Escherichia coli DC0 by broth microdilution method; outline: as §1
[4] = system: Escherichia coli; experiment: Antibacterial activity against Escherichia coli DC0 assessed as unclear inhibition zone or inhibition zone with many colonies at 0.1 mM incubated for 24 hrs at 37 degC by agar diffusion assay; conditions: DC0, 24 h, read-out: DIZ; outline: as §2
[5] = system: Pseudomonas aeruginosa; experiment: Antibacterial activity against wild type Pseudomonas aeruginosa K799 by broth microdilution method; outline: as §1
[6] = system: Micrococcus luteus; experiment: Antibacterial activity against Micrococcus luteus ATCC 10240 by broth microdilution method; outline: as §1
[7] = system: Escherichia coli; experiment: Antibacterial activity against Escherichia coli X580 assessed as unclear inhibition zone or inhibition zone with many colonies at 0.1 mM incubated for 24 hrs at 37 degC by agar diffusion assay; conditions: X580, 24 h, read-out: DIZ; outline: as §2
[8] = system: Escherichia coli; experiment: Antibacterial activity against Escherichia coli DC2 by broth microdilution method; outline: as §1
[9] = system: Escherichia coli; experiment: Antibacterial activity against Escherichia coli DC0 at 0.1 mM incubated for 24 hrs at 37 degC by agar diffusion assay; conditions: DC0, 24 h, read-out: DIZ; outline: as §2
[10] = system: Micrococcus luteus; experiment: Antibacterial activity against Micrococcus luteus ATCC 10240 at 0.1 mM incubated for 24 hrs at 37 degC by agar diffusion assay; conditions: ATCC 10240, 24 h, read-out: DIZ; outline: as §2
[11] = system: Pseudomonas aeruginosa; experiment: Antibacterial activity against Pseudomonas aeruginosa K799/61 by broth microdilution method; outline: as §1
[12] = system: Acinetobacter baumannii; experiment: Antibacterial activity against Acinetobacter baumannii ATCC 17961 assessed as unclear inhibition zone or inhibition zone with many colonies at 0.1 mM incubated for 24 hrs at 37 degC by agar diffusion assay; conditions: ATCC 17961, 24 h, read-out: DIZ; outline: as §2
[13] = system: Pseudomonas aeruginosa; experiment: Antibacterial activity against wild type Pseudomonas aeruginosa K799 at 0.1 mM incubated for 24 hrs at 37 degC by agar diffusion assay; conditions: K799, 24 h, read-out: DIZ; outline: as §2
[14] = system: Escherichia coli; experiment: Antibacterial activity against Escherichia coli X580 at 0.1 mM incubated for 24 hrs at 37 degC by agar diffusion assay; conditions: X580, 24 h, read-out: DIZ; outline: as §2
[15] = system: Staphylococcus aureus; experiment: Antibacterial activity against Staphylococcus aureus SG511 at 0.1 mM incubated for 24 hrs at 37 degC by agar diffusion assay; conditions: SG511, 24 h, read-out: DIZ; outline: as §2
[16] = system: Escherichia coli; experiment: Antibacterial activity against Escherichia coli DC2 at 0.1 mM incubated for 24 hrs at 37 degC by agar diffusion assay; conditions: DC2, 24 h, read-out: DIZ; outline: as §2
[17] = system: Mycolicibacterium vaccae; experiment: Antibacterial activity against Mycobacterium vaccae IMET10670 at 0.1 mM incubated for 44 hrs at 37 degC by agar diffusion assay; conditions: IMET10670, 44 h, read-out: DIZ; outline: as §2
[18] = system: Staphylococcus aureus; experiment: Antibacterial activity against Staphylococcus aureus SG511 by broth microdilution method; outline: as §1
[19] = system: Acinetobacter baumannii; experiment: Antibacterial activity against Acinetobacter baumannii ATCC 17961 by broth microdilution method; outline: as §1
[20] = system: Pseudomonas aeruginosa; experiment: Antibacterial activity against Pseudomonas aeruginosa K799/61 assessed as unclear inhibition zone or inhibition zone with many colonies at 0.1 mM incubated for 24 hrs at 37 degC by agar diffusion assay; conditions: K799/61, 24 h, read-out: DIZ; outline: as §2
[21] = system: Pseudomonas aeruginosa; experiment: Antibacterial activity against wild type Pseudomonas aeruginosa K799 assessed as unclear inhibition zone or inhibition zone with many colonies at 0.1 mM incubated for 24 hrs at 37 degC by agar diffusion assay; conditions: K799, 24 h, read-out: DIZ; outline: as §2
[22] = system: Bacillus subtilis; experiment: Antibacterial activity against Bacillus subtilis ATCC 6633 by broth microdilution method; outline: as §1
[23] = system: Bacillus subtilis; experiment: Antibacterial activity against Bacillus subtilis ATCC 6633 at 0.1 mM incubated for 24 hrs at 37 degC by agar diffusion assay; conditions: ATCC 6633, 24 h, read-out: DIZ; outline: as §2
[24] = system: Acinetobacter baumannii; experiment: Antibacterial activity against Acinetobacter baumannii ATCC 17961 at 0.1 mM incubated for 24 hrs at 37 degC by agar diffusion assay; conditions: ATCC 17961, 24 h, read-out: DIZ; outline: as §2
[25] = system: Mycolicibacterium vaccae; experiment: Antibacterial activity against Mycobacterium vaccae IMET10670 assessed as unclear inhibition zone or inhibition zone with many colonies at 0.1 mM incubated for 44 hrs at 37 degC by agar diffusion assay; conditions: IMET10670, 44 h, read-out: DIZ; outline: as §2

SMILES | MIC [1] [µM] | zone of inhibition at 100 µM [2] [mm] | MIC [3] [µM] | zone of inhibition at 100 µM [4] [mm] | MIC [5] [µM] | MIC [6] [µM] | MIC [8] [µM] | zone of inhibition at 100 µM [9] [mm] | zone of inhibition at 100 µM [10] [mm] | MIC [11] [µM] | zone of inhibition at 100 µM [13] [mm] | zone of inhibition at 100 µM [14] [mm] | zone of inhibition at 100 µM [15] [mm] | zone of inhibition at 100 µM [16] [mm] | zone of inhibition at 100 µM [17] [mm] | MIC [18] [µM] | MIC [19] [µM] | MIC [22] [µM] | zone of inhibition at 100 µM [23] [mm] | zone of inhibition at 100 µM [24] [mm] | other results
CC1=C(Br)C(=O)C(C(C)(C)CC(=O)N2CCN(c3cc4c(cc3F)c(=O)c(C(=O)O)cn4C3CC3)CC2)=C(C)C1=O | 2 (≈ 1.26 µg/mL) | 29 | 12.5 (≈ 7.86 µg/mL) | 21 | 5 (≈ 3.14 µg/mL) | 1.56 (≈ 0.98 µg/mL) | 8.33 (≈ 5.24 µg/mL) | 17 | 19 | 2.5 (≈ 1.57 µg/mL) | 29 | 33 | 25 | 24 | 37 | 0.1 (≈ 0.0628 µg/mL) | 0.78 (≈ 0.49 µg/mL) | < 0.05 | 35 | 18 | zone of inhibition at 100 µM [7]: 40 mm; zone of inhibition at 100 µM [12]: 23 mm; zone of inhibition at 100 µM [20]: 38 mm; zone of inhibition at 100 µM [21]: 35 mm
CC1=C(N)C(=O)C(C(C)(C)CC(=O)N2CCN(c3cc4c(cc3F)c(=O)c(C(=O)O)cn4C3CC3)CC2)=C(C)C1=O | 2 (≈ 1.13 µg/mL) | 31 | 25 (≈ 14.1 µg/mL) | 23 | 2.5 (≈ 1.41 µg/mL) | 12.5 (≈ 7.06 µg/mL) | 12.5 (≈ 7.06 µg/mL) | 16 | 17 | 5 (≈ 2.82 µg/mL) | 22 | 31 | 31 | 23 | 24 | < 0.05 | 0.6 (≈ 0.339 µg/mL) | < 0.05 | 36 | 24 | zone of inhibition at 100 µM [7]: 37 mm; zone of inhibition at 100 µM [25]: 30 mm; zone of inhibition at 100 µM [12]: 30 mm; zone of inhibition at 100 µM [20]: 35 mm; zone of inhibition at 100 µM [21]: 32 mm
CC1=C(N)C(=O)C(C(C)(C)CC(=O)O)=C(C)C1=O |  | 0 |  |  |  |  |  | 0 | 0 |  | 0 | 0 | 0 | 0 | 0 |  |  |  | 0 | 0 | 
CC1=CC(=O)C(C(C)(C)CC(=O)N2CCN(c3cc4c(cc3F)c(=O)c(C(=O)O)cn4C3CC3)CC2)=C(C)C1=O | 0.5 (≈ 0.275 µg/mL) | 35 | 12.5 (≈ 6.87 µg/mL) | 29 | 1.25 (≈ 0.687 µg/mL) | 0.2 (≈ 0.11 µg/mL) | 6.25 (≈ 3.43 µg/mL) | 21 | 28 | 2.5 (≈ 1.37 µg/mL) | 41 | 32 | 33 | 27 | 32 | < 0.05 | 0.39 (≈ 0.214 µg/mL) | < 0.05 | 39 | 26 | zone of inhibition at 100 µM [7]: 40 mm; zone of inhibition at 100 µM [25]: 42 mm; zone of inhibition at 100 µM [12]: 32 mm; zone of inhibition at 100 µM [20]: 42 mm
CC1=CC(=O)C(C(C)(C)CC(=O)O)=C(C)C1=O | 80 (≈ 18.9 µg/mL) | 0 | > 100 |  | > 100 | 50 (≈ 11.8 µg/mL) | > 100 | 0 | 0 | > 100 | 0 | 0 | 0 | 0 | 0 | > 100 | > 100 | 50 (≈ 11.8 µg/mL) | 0 | 0 | 

Reference: ChEMBL document CHEMBL3585272, “Syntheses and Antibacterial Activity of N-Acylated Ciprofloxacin Derivatives Based on the Trimethyl Lock” (ACS Med Chem Lett, 2015)
